According to ChEMBL document CHEMBL1139160 (Bioorg Med Chem Lett, 2007):

The compounds below were run on Rattus norvegicus (assay: Inhibition of DPP4 in Wistar rat plasma at 10 umol/kg, po). Settings: not given.
Type: functional
Summary of the method: (§1)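 Male/female not stated; Wistar rats given single oral dose of 10 µmol/kg in 0.5% hydroxypropylmethyl-cellulose. Jugular vein blood (0.1 mL) taken pre-dose and 0.5, 1, 2, 3, 5, 7, 9 h; plasma diluted 10-fold in PBS with 0.003% Brij-35, DPP-IV activity read by Gly-Pro-MCA fluorescence (ex 360/em 465 nm); % change of baseline, means ± SEM, n = 3.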
`N#Cc1ccc(N[C@@H]2CN[C@H](C(=O)N3CCSC3)C2)nc1` showed an inhibition in vivo at 10 µmol/kg of 70%.

Each compound was assayed on Rattus norvegicus (assay: Inhibition of DPP4 in Wistar rat plasma at 10 umol/kg, po within 30 mins). Settings: 0.5 h.
Type: functional
Summary of the method: as §1
Work on `O=C([C@@H]1C[C@H](N2CCN(c3ccc([N+](=O)[O-])cn3)CC2)CN1)N1CCSC1` yielded an inhibition in vivo at 10 µmol/kg of 95%.
`N#Cc1ccc(N2CCN([C@@H]3CN[C@H](C(=O)N4CCSC4)C3)CC2)cc1C#N` gave an inhibition in vivo at 10 µmol/kg of 95%.

Each compound was assayed on Rattus norvegicus (assay: Inhibition of DPP4 in Wistar rat plasma at 10 umol/kg, po after 9 hrs). Settings: read-out: Inhibition.
Type: functional
Summary of the method: as §1
`O=C([C@@H]1C[C@H](N2CCN(c3ccc([N+](=O)[O-])cn3)CC2)CN1)N1CCSC1` was tested, and the inhibition in vivo at 10 µmol/kg was > 60%.
For `N#Cc1ccc(N2CCN([C@@H]3CN[C@H](C(=O)N4CCSC4)C3)CC2)cc1C#N`, the inhibition in vivo at 10 µmol/kg was > 60%.

What follows are compounds tested against Dipeptidyl peptidase 4 (Rattus norvegicus, UniProt P14740) (assay: Inhibition of DPP4 in rat plasma by fluorescence assay). Settings: not given.
Dipeptidyl peptidase 4, sequence (P14740 whole entry): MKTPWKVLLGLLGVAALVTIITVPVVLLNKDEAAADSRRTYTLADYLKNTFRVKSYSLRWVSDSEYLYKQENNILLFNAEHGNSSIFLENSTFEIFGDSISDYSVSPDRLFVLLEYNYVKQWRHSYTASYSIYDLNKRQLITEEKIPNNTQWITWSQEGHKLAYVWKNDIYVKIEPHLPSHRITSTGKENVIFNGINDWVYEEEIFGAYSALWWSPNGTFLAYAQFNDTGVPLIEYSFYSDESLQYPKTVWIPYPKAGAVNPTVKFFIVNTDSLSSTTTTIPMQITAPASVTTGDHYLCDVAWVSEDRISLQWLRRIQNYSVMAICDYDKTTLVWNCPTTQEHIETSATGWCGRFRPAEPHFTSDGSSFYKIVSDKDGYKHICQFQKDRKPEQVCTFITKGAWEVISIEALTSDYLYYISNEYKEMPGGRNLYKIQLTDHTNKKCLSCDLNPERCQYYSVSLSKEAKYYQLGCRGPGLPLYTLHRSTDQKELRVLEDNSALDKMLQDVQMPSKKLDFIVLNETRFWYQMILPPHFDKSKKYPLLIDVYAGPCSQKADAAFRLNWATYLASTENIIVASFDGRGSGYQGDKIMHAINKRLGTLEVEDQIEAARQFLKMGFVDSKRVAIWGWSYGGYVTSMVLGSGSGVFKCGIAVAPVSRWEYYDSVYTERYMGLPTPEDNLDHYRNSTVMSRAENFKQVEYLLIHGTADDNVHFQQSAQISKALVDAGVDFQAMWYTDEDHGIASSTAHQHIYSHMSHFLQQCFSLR
Type: cell-free
For `O=C([C@@H]1C[C@H](N2CCN(c3ccc(Cl)cc3)CC2)CN1)N1CCSC1`, the IC50 was 10.3 nM.
In the case of `N#Cc1ccnc(N2CCN([C@@H]3CN[C@H](C(=O)N4CCSC4)C3)CC2)c1`, the IC50 is reported as 1.4 nM.
With `N#Cc1ccc(N2CCN([C@@H]3CN[C@H](C(=O)N4CCSC4)C3)CC2)cc1` the IC50 was 4.7 nM.
For `COc1ccc(N2CCN([C@@H]3CN[C@H](C(=O)N4CCSC4)C3)CC2)cc1`, the IC50 was 16.9 nM.
`O=C([C@@H]1C[C@H](N2CCN(c3ccc(Br)cc3)CC2)CN1)N1CCSC1` gave an IC50 of 9 nM.
`N#Cc1ccc(N2CCN([C@@H]3CN[C@H](C(=O)N4CCSC4)C3)CC2)nc1` was tested, and the IC50 was 1.9 nM.
Compound `O=C([C@@H]1C[C@H](N2CCN(c3ccc(F)cc3)CC2)CN1)N1CCSC1` has an IC50 of 17.5 nM.
For `O=C([C@@H]1C[C@H](N2CCN(c3cccc(Cl)c3)CC2)CN1)N1CCSC1`, the IC50 was 7.2 nM.
Work on `O=C([C@@H]1C[C@H](N2CCCCC2)CN1)N1CCSC1` yielded an IC50 of 74.4 nM.
`O=C([C@@H]1C[C@H](N2CCN(c3ccc(C(F)(F)F)cc3)CC2)CN1)N1CCSC1` gave an IC50 of 7.2 nM.
With `O=C([C@@H]1C[C@H](N2CCN(c3ccccc3)CC2)CN1)N1CCSC1` the IC50 was 17.6 nM.
